Laboratory results: ChEMBL document CHEMBL3407418, “Fragment-based drug discovery of 2-thiazolidinones as BRD4 inhibitors: 2. Structure-based optimization” (J Med Chem, 2015)
The source made the active and inactive calls. No cut-off for these calls is given here.

Columns and labels:
Cytochrome P450 2C19 = Cytochrome P450 2C19 (Homo sapiens, UniProt P33261); experiment: Time dependent inhibition of CYP2C19 in human liver microsomes at 10 uM using mephenytoin substrate preincubated for 5 mins before NADPH addition and measured after 20 mins post NADPH addition; type: ADME
CYP2C9 = CYP2C9 (Homo sapiens, UniProt P11712); experiment: (§1) Inhibition of CYP2C9 in human liver microsomes at 10 uM using diclofenac substrate preincubated for 5 mins before NADPH addition and measured after 20 mins post NADPH addition; type: ADME; conditions: liver microsomes, probe diclofenac
Summary of the method: (§2)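 Human liver microsomes 0.2 mg/mL, 1 mmol NADPH, 100 mmol phosphate pH 7.4, probe cocktail (10 μM midazolam, 100 μM testosterone, 10 μM dextromethorphan, 20 μM diclofenac, 100 μM phenacetin, 100 μM mephenytoin), test compound 10 μM or PBS; organic solvent <1%. 5 min preincubation at 37 °C, NADPH-generating system start, 20 min reaction; inhibition from metabolite formation relative to PBS.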

[1] = target: T1, ATPase family AAA domain-containing protein 2 (Homo sapiens) (UniProt Q6PL18); experiment: Binding affinity to ATAD2 (unknown origin) assessed as increase in protein melting temperature at 50 umol by real-time PCR system based thermal shift assay
T1 sequence (whole entry): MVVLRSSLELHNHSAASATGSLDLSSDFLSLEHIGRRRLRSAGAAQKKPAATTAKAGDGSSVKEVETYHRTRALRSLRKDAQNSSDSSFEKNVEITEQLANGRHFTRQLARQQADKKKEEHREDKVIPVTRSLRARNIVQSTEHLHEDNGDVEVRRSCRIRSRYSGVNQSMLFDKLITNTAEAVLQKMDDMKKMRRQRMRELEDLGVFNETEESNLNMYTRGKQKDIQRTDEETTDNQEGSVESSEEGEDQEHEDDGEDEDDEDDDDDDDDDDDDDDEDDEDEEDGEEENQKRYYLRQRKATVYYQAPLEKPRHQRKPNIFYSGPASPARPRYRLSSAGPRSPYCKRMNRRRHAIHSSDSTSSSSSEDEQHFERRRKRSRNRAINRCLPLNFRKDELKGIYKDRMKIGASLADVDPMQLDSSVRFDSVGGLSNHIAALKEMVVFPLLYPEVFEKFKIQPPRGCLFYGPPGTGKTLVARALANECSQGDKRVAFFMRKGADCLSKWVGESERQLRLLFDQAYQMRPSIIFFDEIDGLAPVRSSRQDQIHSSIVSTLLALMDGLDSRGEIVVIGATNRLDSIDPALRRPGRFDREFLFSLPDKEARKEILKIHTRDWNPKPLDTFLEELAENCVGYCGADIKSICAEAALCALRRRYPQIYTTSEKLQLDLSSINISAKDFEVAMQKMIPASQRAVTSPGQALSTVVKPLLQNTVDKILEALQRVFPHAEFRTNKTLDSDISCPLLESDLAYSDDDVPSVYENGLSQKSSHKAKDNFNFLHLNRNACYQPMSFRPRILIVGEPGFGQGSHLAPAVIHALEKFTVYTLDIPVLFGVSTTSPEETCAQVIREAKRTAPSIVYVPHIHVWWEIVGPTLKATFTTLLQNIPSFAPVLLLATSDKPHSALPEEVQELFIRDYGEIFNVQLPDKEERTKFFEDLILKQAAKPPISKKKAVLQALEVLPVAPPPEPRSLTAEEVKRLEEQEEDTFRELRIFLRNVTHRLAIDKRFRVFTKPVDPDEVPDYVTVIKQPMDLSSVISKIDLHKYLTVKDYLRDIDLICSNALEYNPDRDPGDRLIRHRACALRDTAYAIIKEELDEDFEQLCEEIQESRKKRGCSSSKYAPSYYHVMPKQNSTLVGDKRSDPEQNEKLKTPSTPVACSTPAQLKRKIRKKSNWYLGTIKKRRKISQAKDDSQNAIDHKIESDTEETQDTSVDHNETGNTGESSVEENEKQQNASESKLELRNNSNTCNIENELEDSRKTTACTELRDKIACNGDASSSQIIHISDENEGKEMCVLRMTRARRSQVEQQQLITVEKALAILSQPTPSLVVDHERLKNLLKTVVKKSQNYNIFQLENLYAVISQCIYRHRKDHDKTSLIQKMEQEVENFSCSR
Summary of the method: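 Bromodomain proteins in 10 mmol HEPES pH 7.5, 500 mmol NaCl at 75 μg/mL final; compound at 50 µmol final; SYPRO Orange probe at 1:1000. Four replicates per protein mixture. Melt curve read on a real-time PCR instrument, heating 25 °C to 99 °C at 1 °C/min under continuous fluorescence reading; binding taken as the rise in protein melting temperature.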

Cytochrome P450 2D6 = Cytochrome P450 2D6 (Homo sapiens, UniProt P10635); experiment: Time dependent inhibition of CYP2D6 in human liver microsomes at 10 uM using dextromethorphan substrate preincubated for 5 mins before NADPH addition and measured after 20 mins post NADPH addition; type: ADME
Cytochrome P450 2C9 [2] = target: T2, Cytochrome P450 2C9 (Homo sapiens, UniProt P11712); experiment: as §1; type: ADME; conditions: microsomes, 20 min, 10 µM; summary of the method: as §2
[3] = target: T3, Bromodomain-containing protein 4 (Homo sapiens, UniProt O60885); experiment: Inhibition of BRD4 in human HT-29 cells assessed as reduction in c-myc mRNA expression at 0.3125 uM to 5 uM uM after 24 hrs by RT-qPCR method; type: cell-based
Summary of the method: (§3)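 HT-29 cells seeded overnight and exposed to compounds for 24 h; total RNA isolated, reverse-transcribed, and analysed by RT-qPCR with c-myc primers. Relative c-myc mRNA normalised to β-actin and expressed versus untreated control.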

Cytochrome P450 2C9 [4] = target: T2, Cytochrome P450 2C9; experiment: Time dependent inhibition of CYP2C9 in human liver microsomes at 10 uM using diclofenac substrate preincubated for 5 mins before NADPH addition and measured after 20 mins post NADPH addition; type: ADME
[5] = target: T3, Bromodomain-containing protein 4; experiment: Inhibition of BRD4 in human HT-29 cells assessed as reduction in c-myc mRNA expression at 5 uM after 24 hrs by RT-qPCR method; type: cell-based; summary of the method: as §3
CYP2D6 = CYP2D6 (Homo sapiens, UniProt P10635); experiment: Inhibition of CYP2D6 in human liver microsomes at 10 uM using dextromethorphan substrate preincubated for 5 mins before NADPH addition and measured after 20 mins post NADPH addition; type: ADME; conditions: liver microsomes, probe dextromethorphan; summary of the method: as §2
[6] = target: T3, Bromodomain-containing protein 4; experiment: Inhibition of BRD4 in human HT-29 cells assessed as reduction in c-Myc protein expression at 5 and 10 uM after 24 hrs by Western blotting method; type: cell-based
Summary of the method: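 HT-29 cells seeded overnight, then treated 24 h; lysed in 1×SDS buffer (50 mmol/L Tris-HCl pH 6.8, 100 mmol/L DTT, 2% SDS, 10% glycerol), boiled 10 min. c-Myc immunoblotted with GAPDH loading control, peroxidase secondary antibodies, ECL detection. Repeated three times.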

Cytochrome P450 3A4 = Cytochrome P450 3A4 (Homo sapiens, UniProt P08684); experiment: Time dependent inhibition of CYP3A4 in human liver microsomes at 10 uM using midazolam substrate preincubated for 5 mins before NADPH addition and measured after 20 mins post NADPH addition; type: ADME
Cytochrome P450 3A4, sequence (P08684 whole entry): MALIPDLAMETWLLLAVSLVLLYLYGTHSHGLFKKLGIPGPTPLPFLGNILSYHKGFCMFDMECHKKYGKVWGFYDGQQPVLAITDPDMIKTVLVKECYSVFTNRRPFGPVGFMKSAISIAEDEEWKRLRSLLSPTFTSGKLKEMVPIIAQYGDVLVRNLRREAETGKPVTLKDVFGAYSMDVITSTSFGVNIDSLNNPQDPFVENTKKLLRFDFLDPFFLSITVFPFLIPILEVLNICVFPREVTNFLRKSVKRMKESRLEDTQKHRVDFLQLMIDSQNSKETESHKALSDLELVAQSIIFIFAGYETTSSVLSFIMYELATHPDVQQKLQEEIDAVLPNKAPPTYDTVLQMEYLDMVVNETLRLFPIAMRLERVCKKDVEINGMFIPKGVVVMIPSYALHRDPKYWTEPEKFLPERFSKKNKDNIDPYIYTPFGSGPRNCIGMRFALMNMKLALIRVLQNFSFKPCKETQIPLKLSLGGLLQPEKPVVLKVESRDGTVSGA

CYP2D6, sequence (P10635 whole entry): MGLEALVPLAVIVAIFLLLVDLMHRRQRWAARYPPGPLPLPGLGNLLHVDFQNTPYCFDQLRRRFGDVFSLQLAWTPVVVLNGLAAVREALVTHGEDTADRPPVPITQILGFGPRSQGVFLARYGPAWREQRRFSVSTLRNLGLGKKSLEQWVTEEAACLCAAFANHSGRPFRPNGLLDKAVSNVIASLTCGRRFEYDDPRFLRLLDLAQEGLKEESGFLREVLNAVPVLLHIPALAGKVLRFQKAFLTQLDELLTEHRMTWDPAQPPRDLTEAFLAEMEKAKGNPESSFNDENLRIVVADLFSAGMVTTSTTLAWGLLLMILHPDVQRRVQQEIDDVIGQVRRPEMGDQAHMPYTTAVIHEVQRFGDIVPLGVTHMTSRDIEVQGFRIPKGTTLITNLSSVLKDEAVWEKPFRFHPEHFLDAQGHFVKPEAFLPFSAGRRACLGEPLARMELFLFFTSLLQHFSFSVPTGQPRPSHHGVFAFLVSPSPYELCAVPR
Cytochrome P450 2D6, sequence (P10635 whole entry): as above
CYP2C9, sequence (P11712 whole entry): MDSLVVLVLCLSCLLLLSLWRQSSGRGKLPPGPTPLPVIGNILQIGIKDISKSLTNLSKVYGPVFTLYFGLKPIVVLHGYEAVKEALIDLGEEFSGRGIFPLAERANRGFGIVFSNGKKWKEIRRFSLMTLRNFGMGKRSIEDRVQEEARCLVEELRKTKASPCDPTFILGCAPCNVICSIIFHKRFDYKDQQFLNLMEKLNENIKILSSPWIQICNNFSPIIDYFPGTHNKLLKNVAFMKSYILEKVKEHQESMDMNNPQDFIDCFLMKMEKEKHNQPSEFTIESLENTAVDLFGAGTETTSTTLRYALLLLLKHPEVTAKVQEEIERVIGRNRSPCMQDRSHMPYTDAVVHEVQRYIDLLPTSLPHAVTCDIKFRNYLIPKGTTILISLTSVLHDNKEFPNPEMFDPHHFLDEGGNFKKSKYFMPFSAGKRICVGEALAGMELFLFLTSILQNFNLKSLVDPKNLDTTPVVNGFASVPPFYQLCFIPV
T2 sequence (P11712 whole entry): as above
Cytochrome P450 2C19, sequence (P33261 whole entry): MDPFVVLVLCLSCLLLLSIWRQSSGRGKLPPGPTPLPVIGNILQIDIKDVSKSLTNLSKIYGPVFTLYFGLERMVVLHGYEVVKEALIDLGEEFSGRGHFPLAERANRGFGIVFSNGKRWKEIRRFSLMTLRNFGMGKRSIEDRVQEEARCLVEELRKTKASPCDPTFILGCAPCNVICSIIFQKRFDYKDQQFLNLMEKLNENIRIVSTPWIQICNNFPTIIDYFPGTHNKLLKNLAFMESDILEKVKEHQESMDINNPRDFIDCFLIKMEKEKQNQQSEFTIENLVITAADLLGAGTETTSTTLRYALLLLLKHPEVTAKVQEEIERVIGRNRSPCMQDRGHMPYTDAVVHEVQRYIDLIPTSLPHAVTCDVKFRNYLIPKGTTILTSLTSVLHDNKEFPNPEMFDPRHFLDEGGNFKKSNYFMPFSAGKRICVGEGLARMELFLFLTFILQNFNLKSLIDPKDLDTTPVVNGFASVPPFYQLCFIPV

| SMILES | TDI (Cytochrome P450 2C19) | inhibition at 20 min, 10 µM (CYP2C9) [%] | ΔTm [1] [°C] | TDI (Cytochrome P450 2D6) | inhibition (INH) (Cytochrome P450 2C9 [2]) | inhibition [3] | TDI (Cytochrome P450 2C9 [4]) | inhibition [5] [%] | inhibition at 20 min, 10 µM (CYP2D6) [%] | inhibition [6] | TDI (Cytochrome P450 3A4) |
| --- | --- | --- | --- | --- | --- | --- | --- | --- | --- | --- | --- |
| COc1ccc(-c2csc(=O)[nH]2)cc1S(=O)(=O)NC1CCCC1 | Active | 10 | 1.36 | Active |  |  |  |  |  |  |  |
| Cc1c(Br)cc(-c2csc(=O)[nH]2)cc1S(=O)(=O)NC1CCCC1 |  |  | 3.42 |  | Not Active | Active | Active | > 60 | 39 | Active |  |
| Cc1ccc(-c2csc(=O)[nH]2)cc1S(=O)(=O)NC1CCCC1 | Active |  | 1.44 |  | Not Active |  | Active |  | 27 |  |  |
| Nc1ccc(-c2csc(=O)[nH]2)cc1S(=O)(=O)NC1CCCC1 |  | 74 | 3.28 |  |  |  |  |  | 18 |  | Active |

Other lines, results leading:

| TDI (Cytochrome P450 2C19) | inhibition at 20 min, 10 µM (CYP2C9) [%] | ΔTm [1] [°C] | TDI (Cytochrome P450 2D6) | inhibition (INH) (Cytochrome P450 2C9 [2]) | inhibition [3] | TDI (Cytochrome P450 2C9 [4]) | inhibition [5] [%] | inhibition at 20 min, 10 µM (CYP2D6) [%] | inhibition [6] | TDI (Cytochrome P450 3A4) | SMILES |
| --- | --- | --- | --- | --- | --- | --- | --- | --- | --- | --- | --- |
| Not Active | 14 | 3.55 | Not Active |  | Active | Not Active | > 60 | 17 | Active | Not Active | O=C(Nc1cc(-c2csc(=O)[nH]2)cc(S(=O)(=O)NC2CCCC2)c1)C1CC1 |
| Not Active |  | 2.7 | Not Active | Not Active | Active | Not Active | 90 | 3 | Active | Not Active | Cc1c(N)cc(-c2csc(=O)[nH]2)cc1S(=O)(=O)NC1CCCC1 |
